Most compounds without a hit are left out; they make up all but 3.8% or so of the library.
T cell HTS: T cell immune modulation candidate. 330,000 compounds, 0.068% hits. response (vesicle binding), % at 7 µM. 2C CD8+ T cell-vesicle binding, flow cytometry; hits give low values;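 active = response, share of CD8 T cells binding vesicles, and their 90th percentile fluorescence all below set limits, cut at about 80% in these data, passing the limit was not always enough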;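 note: values below 100% mean blocked vesicle binding to the CD8+ T cells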
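Benchmarks: naked versus QL9-loaded vesicles / Assay system: purified 2C TCR transgenic mouse naive CD8+ T cells / Technique: high-throughput flow cytometry with anti-B7-1 and anti-CD8 staining / Timing: Cell–vesicle co-incubation 1.5 h at 37 °C, staining 20 min on ice / Read-out: percent CD8+ FL2 mean versus row control / Probe or stimulus: QL9-loaded Drosophila micro-vesicles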
rCAG binder: molecules binding r(CAG) RNA repeats. r(CAG) RNA repeat, TO-PRO-1 dye displacement fluorescence. 370,000 compounds, 1.3% hits. AID 651821. inhibition, % at 3 µM;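 active = inhibition above the plate cutoff, the mean of all test compounds on that plate plus 3 SD, cut at about 35% in these data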;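 note: higher means more dye released from RNA so lower well fluorescence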
Beta2AR agonist: human beta-2 adrenergic receptor agonism by FAP; P07550; Am2.2-beta2AR cells, FAP receptor internalization, flow cytometry; response, % (concentration not given with the values); 340,000 compounds, 0.43% hits; AID 504454;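 active = response above a set limit, near 3 SD of response in nonfluorescent compounds, cut at about 42% in these data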
Target sequence (P07550 whole entry, looked up): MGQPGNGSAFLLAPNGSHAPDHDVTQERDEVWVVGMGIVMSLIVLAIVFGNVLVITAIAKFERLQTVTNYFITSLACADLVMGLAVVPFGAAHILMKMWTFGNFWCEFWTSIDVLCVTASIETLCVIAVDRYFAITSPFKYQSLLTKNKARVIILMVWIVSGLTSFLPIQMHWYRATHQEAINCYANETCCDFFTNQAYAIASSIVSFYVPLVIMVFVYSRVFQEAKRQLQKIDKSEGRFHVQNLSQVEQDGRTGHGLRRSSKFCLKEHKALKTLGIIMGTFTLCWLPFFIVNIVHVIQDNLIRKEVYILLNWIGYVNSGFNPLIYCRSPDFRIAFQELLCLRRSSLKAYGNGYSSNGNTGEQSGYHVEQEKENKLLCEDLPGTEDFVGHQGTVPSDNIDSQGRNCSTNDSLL
MPTP inh: blocks calcium-induced mitochondrial swelling | isolated mouse mitochondria, Ca2+ swelling absorbance, 30 min | inhibition, % at 10 µM | 360,000 compounds, 1.4% hits;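 active = inhibition of 50% or more, scaled per plate between neutral and stimulator controls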
Granule exo inh: blocks lytic granule exocytosis | TALL-104 LAMP-1 surface exposure, flow cytometry; cells stimulated with thapsigargin and PMA | inhibition, % at 10 µM | 360,000 compounds, 0.66% hits | AID 651702;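 active = inhibition above about 55%, limit read from the data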
V-ATPase pH: regulators of yeast V-ATPase proton transport. S. cerevisiae, pHLuorin cytosolic pH fluorescence. response, % at 10 µM. 350,000 compounds, 0.37% hits; in the data active = response mostly above about 7.3%, no sharp cut-off; inactive = mostly below about 5.4%; note: actives read high
MPTP counter: mitochondrial membrane potential, counter-screen | shares compounds with MPTP inh | isolated mitochondria, Rhodamine 123 fluorescence | inhibition, % at 10 µM | 5,000 compounds, 78% hits; in the data active = inhibition above about 22%
MPTP abs DR: dose response confirmation of mitochondrial permeability transition pore inhibitors; shares compounds with MPTP inh; isolated mitochondria swelling, absorbance; IC50, µM; 780 compounds, 58% hits; in the data active = IC50 below about 20 µM
MPTP counter DR: active in counter-screen for permeability transition pore inhibitors; shares compounds with MPTP inh; 780 compounds, 49% hits; IC50, µM; AID 651564; isolated mitochondria counterscreen, fluorescence read-out; in the data active = IC50 below about 80 µM
Numbers stand for hits; i = inactive; ? = inconclusive; nt = not tested or not shown.

SMILES | T cell HTS | rCAG binder | Beta2AR agonist | MPTP inh | Granule exo inh | V-ATPase pH | MPTP counter | others
CCc1ccc(Nc2n[n+](-c3ccccc3)c(-c3c(Cl)cccc3Cl)s2)cc1 | i | i | 80 | 100 | i | i | 112
Cc1ccc(N2CCN(/N=C/c3ccncc3)CC2)cc1 | i | i | i | i | i | i | nt
Cc1cnc(C(=O)N2CCN(S(=O)(=O)c3cc(C(F)(F)F)cc(C(F)(F)F)c3)CC2)cn1 | nt | i | i | 88 | i | i | 105
CCn1c(CNC(=O)COc2ccc(C(C)C)cc2)nnc1SCC(=O)Nc1ccccc1F | i | i | i | i | i | i | nt
Cc1ccc(C2(CCNC(C)c3cccs3)CCOC(C(C)C)C2)cc1 (configuration not stated) | nt | i | i | 91 | i | i | i | MPTP abs DR=12;MPTP counter DR=59
COC(=O)[C@]12C[C@H](CC(=O)N3CCSCC3)C(=O)N(CCC3=CCCCC3)C1=C[C@H](C(C)(C)C)O[C@@H]2C | nt | i | nt | nt | nt | nt | nt
CCCCCCCCCc1nc2sc3c(c2c(=O)n1NC(=O)c1ccccc1[N+](=O)[O-])CC(C)(C)OC3 | i | i | i | 87 | i | i | 63
C=CCN1C(=O)[C@@H](CC(=O)NCc2ccc(C)o2)[C@]2(C(=O)OCC)CCCCC/C=C/12 | nt | i | nt | nt | nt | nt | nt
Nc1ccc(F)c(CN2CCN(c3ncc(Cc4ccccc4)cn3)CC2)c1 | nt | i | nt | nt | nt | nt | nt
CC(C)(C)c1ccc(-c2cn(C[C@H](Cc3ccccc3)n3c(=O)c4ccccc4n3Cc3ccco3)nn2)cc1 | nt | i | nt | nt | nt | nt | nt
COC(=O)[C@]12C[C@H](CC(=O)NCCCN3CCCC3=O)C(=O)N(Cc3ccc(Cl)cc3Cl)C1=C[C@H](COCc1ccccc1)O[C@@H]2C | nt | i | nt | nt | nt | nt | nt
CCCCNC(=S)Nc1ccc([N+](=O)[O-])cc1 | i | i | i | 95 | i | i | 89
COc1cccc(OCCn2cc(C(=O)c3ccco3)c3ccccc32)c1 | i | i | i | i | i | i | nt
CN(C)CCCNC(=O)c1c(N)[nH]c(C(=O)c2ccc(Br)cc2)c1-c1ccc(Br)cc1 | nt | i | nt | nt | nt | nt | nt
O=C(NCC1CCCCC1)c1cc([N+](=O)[O-])ccc1Cl | i | i | i | i | i | i | nt
Cc1cccc(C(=O)NC(=S)NNC(=O)c2ccccc2Cl)c1 | i | i | i | 85 | i | i | i
CN(CC(=O)Nc1ccc(OC(F)(F)F)cc1)C(=O)Cc1c(Cl)cccc1Cl | i | i | i | i | i | i | nt
Cc1ccc(O)c(NC(=O)c2ccco2)c1 | i | i | i | i | i | i | nt
O=C(Nc1cccc(Cl)c1)Nc1ccnc(-c2cccnc2)n1 | i | i | i | 76.7 | i | i | 87.4
O=C(Cc1cccc2ccccc12)Nc1ccc(OC(F)F)c(Cl)c1 | i | i | i | 85 | i | i | 90
O=C(Nc1nc2ncccn2c1-c1ccc(F)cc1)c1ccc(F)cc1 | nt | i | nt | nt | nt | nt | nt
Cc1ccc(NC(=O)Cc2ccc(Cl)c(Cl)c2)cc1S(=O)(=O)N(C)C | i | i | i | 88 | i | i | 88
CN(C)c1ccc(/C=C/c2ccc3c4ccccc4ccc3[n+]2-c2ccccc2)cc1 | nt | i | i | 154 | i | i | 77
COc1ccc(/C(C)=N/OCC(=O)N=Nc2c(O)[nH]c3ccc(Br)cc23)cc1 | i | i | i | 57.3 | i | i | i | MPTP abs DR=i;MPTP counter DR=10
Fc1ccc(NC(=S)Nc2ccc(Cl)cc2)cc1 | i | i | i | 80 | i | i | 107
CCOc1ccc2[nH]c(C)cc(=O)c2c1 | i | i | i | i | i | i | nt
CC(C)(C)S(=O)N1C[C@@H]2CC(=O)C=C2[C@H]1CCO (some centres not stated) | nt | i | nt | nt | nt | nt | nt
S=C(Nc1cccc(Cl)c1)Nc1cccc2cnccc12 | i | nt | i | 97 | ? | i | 99
COc1ccc(CN(C)CC(O)COc2ccc(C(=O)c3ccccc3)cc2)c(OC)c1OC (configuration not stated) | i | i | i | i | i | i | nt
CCOc1ccc(-n2c(COc3ccc(Cl)cc3)nnc2SCC(=O)Nc2ccc(OCc3ccccc3)cc2)cc1 | nt | i | nt | nt | nt | nt | nt
